Published values pooled from the literature.
Lines come from different studies, so protocols differ.
Cell line: A549
Read-out: cell growth or viability

Compound	test	conditions	IC50
CC1=CC(=O)C(C(C)C)=CC1=O	SRB	48 h	11.1 µM
O=C(Cn1cc(COc2ncnc3[nH]cnc23)nn1)NCc1ccc(Cl)cc1	MTT		15.3 µM
O=C(Nc1cc(C(F)(F)F)cc(C(F)(F)F)c1)Nc1nc2cc(-c3ccc4ncn(Cc5ccccc5)c(=O)c4c3)ccc2s1	MTT	72 h	5.37 µM
CCCCCC(=O)Nc1ccc(-c2ccc3ncn(Cc4ccccc4)c(=O)c3c2)cn1	CCK-8	72 h	> 10 µM
COc1ccc(C=NNC(=O)c2cc(-c3ccccc3)n(-c3ccc(S(N)(=O)=O)cc3)n2)cc1OC	fluorescence	48 h	15.5 µM
O=C(Nc1ccc(Cl)cc1)Nc1nc2cc(-c3ccc4ncn(CCN5CCOCC5)c(=O)c4c3)ccc2s1	MTT	72 h	> 20 µM
CNC(=O)c1cc(Oc2ccc(NC(=O)Nc3ccc(Cl)c(C(F)(F)F)c3)cc2)ccn1	MTT	24 h	2.92 µM
Cc1sc2c(c1C)C(c1ccc(Cl)cc1)=N[C@@H](CC(=O)NCCCCNC(=O)COc1cccc3c1C(=O)N(C1CCC(=O)NC1=O)C3=O)c1nnc(C)n1-2 (stereo partly shown)	CCK-8	72 h	> 10 µM
COc1ccc(NC(=S)N/N=C/c2ccc(N3CCC(O)CC3)cc2)cc1	MTT	24 h	5.2 µM
CC(=NNC(=O)c1cc(-c2ccccc2)n(-c2ccc(S(N)(=O)=O)cc2)n1)c1ccc(Br)cc1	fluorescence	48 h	25.9 µM
C/C(=N\C1CCCCC1/N=C(\C)c1c(O)c2ccccc2oc1=O)c1c(O)c2ccccc2oc1=O (stereo not shown)	MTT	48 h	6.56 µM
Cc1ccc(CNC(=S)N/N=C/c2ccc(N3CCC(O)CC3)cc2)cc1	MTT	24 h	3.28 µM
O=C(O)c1ccc(NCc2ccc(Br)cc2)cc1	resazurin	72 h	> 100 µM
O=C(Nc1ccc(Br)cc1)Nc1nc2cc(-c3ccc4ncn(Cc5ccccc5)c(=O)c4c3)ccc2s1	MTT	72 h	> 20 µM
O=C(Nc1ccc(-c2ccc3ncn(Cc4ccccc4)c(=O)c3c2)cn1)C1CCC1	CCK-8	72 h	> 10 µM
Cc1cc(NS(=O)(=O)c2ccc(NC(=O)/C(C#N)=C/c3ccc(N4CCCCC4)cc3)cc2)no1	MTT	48 h	36.4 µM
O=C(Nc1ccc(C(F)(F)F)cc1)Nc1nc2cc(-c3ccc4ncn(CCN5CCOCC5)c(=O)c4c3)ccc2s1	MTT	72 h	2.01 µM
COc1ccc(NC(=S)N/N=C/c2cccc3cc4ccccc4nc23)cc1	MTT	48 h	17.8 µM
Cc1ccccc1NC(=O)Nc1ccc(-c2ccc3ncn(Cc4ccccc4)c(=O)c3c2)cn1	CCK-8	72 h	0.98 µM
Cc1cc(C)cc(NC(=O)Nc2nc3cc(-c4ccc5ncn(Cc6ccccc6)c(=O)c5c4)ccc3s2)c1	MTT	72 h	> 20 µM
O=C(C=Cc1ccc(OCCOc2ccc(C=CC(=O)c3cccs3)cc2)cc1)c1cccs1	MTT	48 h	273 µM
Cc1c2c(nn1C)CSCc1cc(n(C)n1)CSc1cc(c3ccccc3c1)OCCCc1c(C(=O)O)n(C)c3c-2c(Cl)ccc13	CCK-8		50 µM
O=C(Nc1ccc(-c2ccc3ncn(Cc4ccccc4)c(=O)c3c2)cn1)C1CCCC1	CCK-8	72 h	> 10 µM
O=C(N[C@@H](CSCc1ccccc1)C(=O)NO)c1ccccc1	MTT	48 h	201 µM
CCCNC(=S)N/N=C/c1cccc2cc3ccccc3nc12	MTT	48 h	> 50 µM
COc1cccc2c1C(=O)c1c(O)c3c(c(O)c1C2=O)C[C@@](O)(C(=O)CO)C[C@@H]3O[C@H]1C[C@H](N)[C@H](O)[C@H](C)O1	MTT	24 h	0.69 µg/mL

Compound	test	conditions	IC50
C/C(=N\N=C(/C)c1c(O)c2ccccc2oc1=O)c1c(O)c2ccccc2oc1=O	MTT	48 h	39.5 µM
CC(C)[C@@H]1NC(=O)[C@@H](CCCNC(=N)N)NC(=O)[C@H]([C@@H](C)O)NC(=O)[C@@H](CCCN)NC(=O)[C@H](Cc2ccccc2)NC(=O)[C@@H](Cc2ccccc2)NC1=O	ATP luminescence	72 h	> 100 µM
O=C(O)c1ccc(NCc2ccc([N+](=O)[O-])cc2)cc1	resazurin	72 h	> 100 µM
C(=N\Nc1cc(N/N=C/c2ccc3ccccc3n2)nc(-c2ccccc2)n1)/c1ccc2ccccc2n1	MTT	48 h	7.32 µM
CC(C)[C@@H]1NC(=O)[C@@H](Cc2c[nH]cn2)NC(=O)[C@H]([C@@H](C)O)NC(=O)[C@@H](CCCN)NC(=O)[C@H](Cc2ccccc2)NC(=O)[C@@H](Cc2ccccc2)NC1=O	ATP luminescence		55.8 µM
C(=N\Nc1cc(N/N=C/c2ccc3ccccc3n2)ncn1)/c1ccc2ccccc2n1	MTT	48 h	16.7 µM
Cc1cc(NS(=O)(=O)c2ccc(NC(=O)/C(C#N)=C/c3ccncc3)cc2)no1	MTT	48 h	196 µM
CCCn1cnc2ccc(-c3ccc(N4CCCCC4=O)nc3)cc2c1=O	CCK-8	72 h	> 10 µM
OC1CCN(c2ccc(/C=N/NC(=S)NC3CCCCC3)cc2)CC1	MTT	24 h	3.83 µM
CCCc1cc2cc(-n3nc(C)c4c3CC(C)(C)CC4=O)cc(N3CCC(O)CC3)c2c(=O)[nH]1	MTS		7.38 µM
O=C(O)c1ccc(NCc2cccc(O)c2O)cc1	resazurin	72 h	90.7 µM
CC1=CC(=O)c2ccccc2C1=O	MTT		55.6 µM
NS(=O)(=O)c1ccc(-n2nc(C(=O)NN=Cc3cccnc3)cc2-c2ccccc2)cc1	fluorescence	48 h	24.6 µM
O=C(O)c1ccc(NCc2ccc(Cl)cc2)cc1	resazurin	72 h	> 100 µM
CCCCC(=O)Nc1ccc(-c2ccc3ncn(C4CC4)c(=O)c3c2)cn1	CCK-8	72 h	> 10 µM
COc1ccc(NC(=O)Nc2nc3cc(-c4ccc5ncn(Cc6ccccc6)c(=O)c5c4)ccc3s2)cc1	MTT	72 h	2.75 µM
O=C(NO)Nc1nc2ccc(Br)cc2c(=O)n1-c1ccccc1	MTT	48 h	28 µM
CCCCC(=O)Nc1ccc(-c2ccc3ncn(CCF)c(=O)c3c2)cn1	CCK-8	72 h	> 10 µM
CC(C)c1ccc(/C=C2\N=C(SCC(=O)O)N(c3ccccc3)C2=O)cc1	MTT		57.4 µg/mL
C/C(=N/NC(=O)c1cn(-c2ccccc2)nc1-c1ccc(Br)cc1)c1c(O)cc(C)oc1=O	MTT	48 h	140 µM
CC(=O)O[C@H]1C(=O)[C@@]2(C)[C@H]([C@H](OC(=O)c3ccccc3)[C@]3(O)C[C@H](OC(=O)[C@H](O)[C@@H](NC(=O)c4ccccc4)c4ccccc4)C(C)=C1C3(C)C)[C@]1(OC(C)=O)CO[C@@H]1C[C@@H]2O	MTT	72 h	0.64 µM
Cc1ccc(NNc2nc3c(Cl)cc(Cl)cc3c(=O)n2-c2ccccc2)cc1	MTT	48 h	> 200 µM
COc1ccc(C(=O)Nc2nc3cc(-c4ccc5ncn(Cc6ccccc6)c(=O)c5c4)ccc3s2)cc1	MTT	72 h	> 20 µM
COC(=O)c1cc(C(C)=NNc2nc(-c3ccc4c(c3)OCCCO4)cs2)ccc1O	MTT	96 h	180 µM
CCCCn1cnc2ccc(-c3ccc(NC(=O)Nc4ccc(CC)cc4)nc3)cc2c1=O	CCK-8	72 h	> 10 µM
NNc1nc2ccc(Br)cc2c(=O)n1-c1ccccc1	MTT	48 h	53.5 µM
